Test results as given in ChEMBL document CHEMBL4251638, “Amino acid conjugated antimicrobial drugs: Synthesis, lipophilicity- activity relationship, antibacterial and urease inhibition activity” (Eur J Med Chem, 2018).
≈ marks a conversion by molar mass, not a printed value. Calls of active or inactive are those of the source. No cut-off for these calls is given here.

Experiments:
[1] = tested on: Staphylococcus aureus; test: Antibacterial activity against Staphylococcus aureus ATCC 6538 after overnight incubation by microbroth dilution method; format: functional
Summary of the method: (§1)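 Strains grown on nutrient agar, 37°C, 24 h. Inoculum from colony in nutrient broth, 24 h at 37°C, adjusted to McFarland 0.5, about 5 × 10^4 CFU/ml per well. DMSO stocks (4 mg/mL) serially diluted in nutrient broth to final 256 to 0.16 µg/mL. Incubated overnight at 37°C. MIC90 is the lowest concentration inhibiting growth. DMSO 1% final as negative control. Run in triplicate.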

[2] = tested on: Bacillus spizizenii; test: Antibacterial activity against Bacillus subtilis ATCC 6633 after overnight incubation by microbroth dilution method; format: functional; summary of the method: as §1
[3] = tested on: Escherichia coli; test: Antibacterial activity against Escherichia coli ATCC 25922 after overnight incubation by microbroth dilution method; format: functional; summary of the method: as §1
[4] = tested on: Salmonella typhimurium; test: Antibacterial activity against Salmonella typhimurium ATCC 14028 after overnight incubation by microbroth dilution method; format: functional, Salmonella enterica subsp. enterica serovar Typhimurium; settings: Salmonella enterica
[5] = tested on: Pseudomonas aeruginosa; test: Antibacterial activity against Pseudomonas aeruginosa ATCC 15442 after overnight incubation by microbroth dilution method; format: functional; summary of the method: as §1
[6] = Inhibition of Bacillus pasteurii urease using urea as substrate measured after 20 mins by phenol reagent based assay; set-up: species or system Sporosarcina pasteurii
Summary of the method: (§2)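 Indophenol method. Enzyme incubated with compound in buffer containing 100 mM urea at 30 °C for 20 min. Phenol reagent (1% w/v phenol, 0.005% w/v sodium nitroprusside) then alkali reagent (0.5% w/v NaOH, 0.1% v/v […]) added. Absorbance read at 630 nm as change per min. Thiourea was the reference inhibitor.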

[7] = tested on: Salmonella typhimurium; settings: Salmonella enterica subsp. enterica serovar Typhimurium; ATCC 14028
[8] = tested on: Sporosarcina pasteurii; test: Inhibition of Bacillus pasteurii urease using urea as substrate measured after 20 mins by phenol reagent based assay relative to control; summary of the method: as §2

MIC90 [1]	MIC90 [2]	MIC90 [3]	MIC90 [4] [µM]	MIC90 [5]	IC50 [6] [µM]	MIC90 [7]	inhibition [8] [%]	SMILES
50.3 µM (≈ 16 µg/mL)	83.6 µM (≈ 26.6 µg/mL)	201 µM (≈ 64 µg/mL)	201 (≈ 64 µg/mL)	268 µM (≈ 85.3 µg/mL)	27.4			Cc1ncc([N+](=O)[O-])n1CCOC(=O)C(N)Cc1ccccc1 (configuration not stated)
303 µM (≈ 171 µg/mL)	228 µM (≈ 128 µg/mL)	47.3 µM (≈ 26.6 µg/mL)	56.8 (≈ 32 µg/mL)	28.4 µM (≈ 16 µg/mL)	13.8			COc1nc(Nc2nc(N)ncc2Cc2cc(OC)c(OC)c(OC)c2)nc(OC(=O)C(N)Cc2ccccc2)n1 (configuration not stated)
118 µM (≈ 42.6 µg/mL)	177 µM (≈ 64 µg/mL)	59 µM (≈ 21.3 µg/mL)	74 (≈ 26.7 µg/mL)	74 µM (≈ 26.7 µg/mL)	29.3			COc1nc(NNC(=O)c2ccncc2)nc(OC(=O)C(N)C(C)C)n1 (configuration not stated)
118 µM (≈ 32 µg/mL)	158 µM (≈ 42.7 µg/mL)	473 µM (≈ 128 µg/mL)	632 (≈ 171 µg/mL)	474 µM (≈ 128 µg/mL)	29.5			Cc1ncc([N+](=O)[O-])n1CCOC(=O)C(N)C(C)C (configuration not stated)
179 µM (≈ 64 µg/mL)	239 µM (≈ 85.4 µg/mL)	74.4 µM (≈ 26.6 µg/mL)	89.5 (≈ 32 µg/mL)	119 µM (≈ 42.6 µg/mL)	13.6			Cc1ncc([N+](=O)[O-])n1CCOC(=O)C(N)Cc1c[nH]c2ccccc12 (configuration not stated)
16.5 µM (≈ 7.96 µg/mL)	13 µM (≈ 6.27 µg/mL)	2 µM (≈ 0.965 µg/mL)	6.8 (≈ 3.28 µg/mL)	4 µM (≈ 1.93 µg/mL)	16.3			COc1nc(OCCn2c([N+](=O)[O-])cnc2C)nc(OC(=O)C(N)Cc2c[nH]c3ccccc23)n1 (configuration not stated)
98.9 µM (≈ 32 µg/mL)	98.9 µM (≈ 32 µg/mL)	528 µM (≈ 171 µg/mL)	792 (≈ 256 µg/mL)	660 µM (≈ 213 µg/mL)	37			NC(Cc1c[nH]c2ccccc12)C(=O)NNC(=O)c1ccncc1 (configuration not stated)
244 µM (≈ 107 µg/mL)	244 µM (≈ 107 µg/mL)	73.1 µM (≈ 32 µg/mL)	97.4 (≈ 42.6 µg/mL)	73.1 µM (≈ 32 µg/mL)	31.3			COc1cc(Cc2cnc(N)nc2NC(=O)C(N)Cc2ccccc2)cc(OC)c1OC (configuration not stated)
82.2 µM (≈ 32 µg/mL)	68.3 µM (≈ 26.6 µg/mL)	164 µM (≈ 64 µg/mL)	219 (≈ 85.3 µg/mL)	137 µM (≈ 53.3 µg/mL)	52.4			COc1cc(Cc2cnc(N)nc2NC(=O)C(N)C(C)C)cc(OC)c1OC (configuration not stated)
22.7 µM (≈ 6.59 µg/mL)		55.1 µM (≈ 16 µg/mL)						COc1cc(Cc2cnc(N)nc2N)cc(OC)c1OC [TRIMETHOPRIM]
inactive	inactive	inactive		inactive	21.1	inactive		NC(Cc1ccccc1)C(=O)NNC(=O)c1ccncc1 (configuration not stated)
81 µM (≈ 32 µg/mL)	81 µM (≈ 32 µg/mL)	67.3 µM (≈ 26.6 µg/mL)	81 (≈ 32 µg/mL)	54 µM (≈ 21.4 µg/mL)	19.5			COc1nc(OCCn2c([N+](=O)[O-])cnc2C)nc(OC(=O)C(N)C(C)C)n1 (configuration not stated)
24 µM (≈ 10.6 µg/mL)	18 µM (≈ 7.98 µg/mL)	7.4 µM (≈ 3.28 µg/mL)	18 (≈ 7.98 µg/mL)	9 µM (≈ 3.99 µg/mL)	11.4			COc1nc(OCCn2c([N+](=O)[O-])cnc2C)nc(OC(=O)C(N)Cc2ccccc2)n1 (configuration not stated)
47.5 µM (≈ 21.3 µg/mL)	71 µM (≈ 31.8 µg/mL)	36 µM (≈ 16.1 µg/mL)	36 (≈ 16.1 µg/mL)	60 µM (≈ 26.9 µg/mL)	37.3			COc1nc(NNC(=O)c2ccncc2)nc(OC(=O)C(N)Cc2c[nH]c3ccccc23)n1 (configuration not stated)
30.2 µM (≈ 10 µg/mL)	30.2 µM (≈ 10 µg/mL)	30.2 µM (≈ 10 µg/mL)		30.2 µM (≈ 10 µg/mL)				O=C(O)c1cn(C2CC2)c2cc(N3CCNCC3)c(F)cc2c1=O [CIPROFLOXACIN]

The remaining lines, values behind:

SMILES	MIC90 [1]	MIC90 [2]	MIC90 [3]	MIC90 [4] [µM]	MIC90 [5]	IC50 [6] [µM]	MIC90 [7]	inhibition [8] [%]
COc1nc(OC(=O)C(N)C(C)C)nc(Oc2c(OC)cc(Cc3cnc(N)nc3N)cc2OC)n1 (configuration not stated)	10.6 µM (≈ 5.31 µg/mL)	7.9 µM (≈ 3.95 µg/mL)	6.6 µM (≈ 3.3 µg/mL)	15.9 (≈ 7.96 µg/mL)	6.6 µM (≈ 3.3 µg/mL)	6.23		
COc1nc(OC(=O)C(N)Cc2c[nH]c3ccccc23)nc(Oc2c(OC)cc(Cc3cnc(N)nc3N)cc2OC)n1 (configuration not stated)	3.4 µM (≈ 2 µg/mL)	6.8 µM (≈ 4 µg/mL)	1.1 µM (≈ 0.646 µg/mL)	2.3 (≈ 1.35 µg/mL)	1.4 µM (≈ 0.823 µg/mL)	11.5		
NNC(=O)c1ccncc1	inactive	inactive	inactive		inactive		inactive	
COc1cc(Cc2cnc(N)nc2NC(=O)C(N)Cc2c[nH]c3ccccc23)cc(OC)c1OC (configuration not stated)	134 µM (≈ 64 µg/mL)	224 µM (≈ 107 µg/mL)	67.1 µM (≈ 32 µg/mL)	55.8 (≈ 26.6 µg/mL)	67.1 µM (≈ 32 µg/mL)	35.1		
NC(N)=S [THIOUREA]						21		
COc1nc(OC(=O)C(N)Cc2ccccc2)nc(Oc2c(OC)cc(Cc3cnc(N)nc3N)cc2OC)n1 (configuration not stated)	12 µM (≈ 6.58 µg/mL)	19.3 µM (≈ 10.6 µg/mL)	3.6 µM (≈ 1.97 µg/mL)	7.3 (≈ 4 µg/mL)	6 µM (≈ 3.29 µg/mL)	8.33		
CC(C)C(N)C(=O)NNC(=O)c1ccncc1 (configuration not stated)	inactive	inactive	inactive		inactive	48.6	inactive	
CC[C@H]1OC(=O)[C@H](C)[C@@H](O[C@H]2C[C@@](C)(OC)[C@@H](O)[C@H](C)O2)[C@H](C)[C@@H](O[C@@H]2O[C@H](C)C[C@H](N(C)C)[C@H]2O)[C@](C)(O)C[C@@H](C)/C(=N\OCOCCOC)[C@H](C)[C@@H](O)[C@]1(C)O [ROXITHROMYCIN]	0.6 µM (≈ 0.502 µg/mL)	0.6 µM (≈ 0.502 µg/mL)	0.6 µM (≈ 0.502 µg/mL)		0.3 µM (≈ 0.251 µg/mL)			
COc1nc(Nc2nc(N)ncc2Cc2cc(OC)c(OC)c(OC)c2)nc(OC(=O)C(N)C(C)C)n1 (configuration not stated)	166 µM (≈ 85.3 µg/mL)	124 µM (≈ 64 µg/mL)	62.2 µM (≈ 32 µg/mL)	82.8 (≈ 42.6 µg/mL)	51.7 µM (≈ 26.6 µg/mL)	19.3		
COc1nc(NNC(=O)c2ccncc2)nc(OC(=O)C(N)Cc2ccccc2)n1 (configuration not stated)	104 µM (≈ 42.6 µg/mL)	156 µM (≈ 63.9 µg/mL)	52 µM (≈ 21.3 µg/mL)	78 (≈ 31.9 µg/mL)	65 µM (≈ 26.6 µg/mL)	31		
COc1nc(Nc2nc(N)ncc2Cc2cc(OC)c(OC)c(OC)c2)nc(OC(=O)C(N)Cc2c[nH]c3ccccc23)n1 (configuration not stated)	213 µM (≈ 128 µg/mL)	213 µM (≈ 128 µg/mL)	53.2 µM (≈ 32 µg/mL)	53.2 (≈ 32 µg/mL)	53.2 µM (≈ 32 µg/mL)	12		
Cc1ncc([N+](=O)[O-])n1CCO	inactive	inactive	inactive		inactive			13
